Source: PubChem BioAssay (Johns Hopkins Ion Channel Center)
Only some compounds are listed: those with a hit (about 3.8% of all), similar ones and a draw of the others.
KCNK3 block = human KCNK3 channel inhibition, primary screen; O14649; CHO-KCNK3 thallium flux, FluxOR fluorescence; active compounds read low; B-score at 10 µM; 340,000 tested, 0.84% active;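 active means B-score under library mean minus 4 SD, starting fluorescence ratio at most library mean plus 5 SD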;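 further: more negative B-score means stronger inhibition of thallium flux through KCNK3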
Kir21 block = inhibitors of mouse Kir2.1 inward-rectifier potassium channel. P35561. HEK293-Kir2.1, FluxOR thallium flux fluorescence; active compounds read low. B-score at 10 µM. 310,000 tested, 0.85% active. AID 1672;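 active means fluorescence ratio B-score at or below minus 3 SD of library scores, with starting-brightness B-score within 2 SD, cut at about -4.2 in these data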;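 further: channel flux triggered by added potassium and thallium sulfate stimulus; B-score of peak minus minimum fluorescence over baseline after thallium stimulus; more negative B-score means stronger Kir2.1 block with less thallium influx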
Target sequence (P35561 whole entry, looked up): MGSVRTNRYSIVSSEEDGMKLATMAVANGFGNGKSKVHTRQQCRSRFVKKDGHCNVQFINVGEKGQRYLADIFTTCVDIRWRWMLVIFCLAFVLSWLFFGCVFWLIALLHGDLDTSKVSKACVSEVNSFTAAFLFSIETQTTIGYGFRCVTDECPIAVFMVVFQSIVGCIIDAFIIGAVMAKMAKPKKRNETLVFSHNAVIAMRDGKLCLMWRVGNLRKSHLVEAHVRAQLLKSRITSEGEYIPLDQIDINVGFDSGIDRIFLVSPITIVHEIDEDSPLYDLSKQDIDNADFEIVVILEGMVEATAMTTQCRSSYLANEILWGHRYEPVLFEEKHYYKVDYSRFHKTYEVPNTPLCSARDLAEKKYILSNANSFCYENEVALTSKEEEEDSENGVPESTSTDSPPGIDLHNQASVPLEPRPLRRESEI
KCNK9 block = inhibitors of human KCNK9 two-pore domain potassium channel; Q9NPC2; AID 488922; HEK293 KCNK9, FluxOR thallium flux fluorescence; active compounds read low; B-score at 10 µM; 310,000 tested, 1.2% active;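 active means ratio B-score over 3 SD below the library mean, with starting fluorescence within 5 SD of its mean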;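 further: negative B-score means less thallium flux so channel inhibition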
KCNQ1 pot = potentiators or activators of human KCNQ1 potassium channel; P51787; CHO-K1 KCNQ1, thallium flux FluxOR fluorescence; active compounds read high; B-score at 10 µM; 310,000 tested, 0.35% active;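 active means fluorescence ratio B-score, a plate-corrected score, at least three library SD, with initial intensity B-score within 5 SD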
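System: Stable KCNQ1 CHO-K1 line | Incubation: 90 min dye loading and 20 min compound exposure, both at room temperature | Measure: Ratio B score | Medium: Assay buffer for compound exposure, DMSO matched across wells | Compound dosing: Single-concentration screen | Probe or stimulus: K+/Tl+ depolarizing stimulus | Measured by: Kinetic FluxOR fluorescence, 10 s baseline plus 110 s post-stimulus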
hERG rescue = shields human hERG channel from block by proarrhythmic agents. Q12809. CHO-hERG, FluxOR thallium flux, dofetilide IC70 present. activation (rescue from dofetilide block), less the hit threshold, % at 10 µM. 310,000 tested, 0.51% active;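 active means activation above the mean of controls blocked by dofetilide plus 5 SD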;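 further: thallium influx through hERG after potassium depolarization seen as dye fluorescence rise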
KCNQ1 block = human KCNQ1 channel inhibition | P51787 | CHO-K1 KCNQ1, FluxOR thallium flux fluorescence; active compounds read high | B-score at 10 µM | 310,000 tested, 1.3% active | AID 2642;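 active means compounds whose thallium flux B-score, printed positive for inhibition, exceeds three library SD while starting fluorescence stays within three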;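 further: channel opened by potassium depolarization with thallium stimulus after 20 min compound exposure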
KCNK9 block conf = human KCNK9 inhibitor confirmation. shares compounds with KCNK9 block. 4,900 tested, 43% active. HEK293 KCNK9 cells, FluxOR thallium flux fluorescence. inhibition, % at 10 µM;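 active means thallium signal inhibited by more than 5 SD of the compound-free buffer control wells, on both duplicate plates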
Kir2-1 spec = mouse Kir2.1 off-target activity of KCNK9 modulators | shares compounds with KCNK9 block | Kir2.1 cells, FluxOR thallium flux fluorescence | 4,900 tested, 4% active | inhibition, % at 10 µM;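 active means thallium signal drop more than 5 SD beyond the mean of the no-compound control wells, seen in both duplicate plates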;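 further: signal is fluorescence rise after thallium addition divided by baseline fluorescence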
KCNK9 uninduced = non-induced cell nonspecific activity of KCNK9 modulators; shares compounds with KCNK9 block; non-induced KCNK9-HEK293, FluxOR thallium flux; inhibition, % at 10 µM; 4,900 tested, 40% active;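 active means thallium signal drop beyond 5 SD of the untreated control mean, on both duplicate plates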
Each line names hits and unclear results; the compound was inactive in the other large screens (follow-up assays come after a bar, where shown).

Cc1ccccc1Nc1nc(N)c2ccccc2n1	none
Cc1cccc(NS(=O)(=O)c2cc(C(=O)N3CCc4ccccc4C3)ccc2Cl)c1C	KCNK9 block -15 | KCNK9 block conf 68% | Kir2-1 spec inactive | KCNK9 uninduced inactive
CC(/C=C1\SC(=S)N(C(C(=O)O)C(C)C)C1=O)=C\c1ccccc1 (stereo not drawn)	none | KCNK9 block conf inactive | Kir2-1 spec inactive | KCNK9 uninduced inactive
Cc1csc2sc(-c3ccnc(SCC(=O)NCc4ccccc4)n3)c(C)c12	KCNK9 block -9.2 | KCNK9 block conf inactive | Kir2-1 spec inactive | KCNK9 uninduced 32%
O=[N+]([O-])c1ccccc1/C=C/CN1CCN(Cc2ccc3c(c2)OCO3)CC1	none | KCNK9 block conf inactive | Kir2-1 spec inactive | KCNK9 uninduced inactive
COc1ccc(-c2noc3c2-c2nc(C4CCCCC4)sc2CC3)cc1	none | KCNK9 block conf inactive | Kir2-1 spec inactive | KCNK9 uninduced 24%
CN(Cc1ccccc1)c1ncnc2c1cnn2-c1ccccc1	none
O=C(NCc1ccccc1)[C@]1(C(F)(F)F)C[C@H](CCc2ccccc2)CCCO1	none | KCNK9 block conf inactive | Kir2-1 spec inactive | KCNK9 uninduced inactive
Cc1ccc(Cl)c(OCCN2CCc3ccccc3C2)c1	none | KCNK9 block conf inactive | Kir2-1 spec inactive | KCNK9 uninduced inactive
O=C(NCC(c1ccco1)N1CCc2ccccc2C1)c1ccc(Br)cc1 (stereo not drawn)	none | KCNK9 block conf inactive | Kir2-1 spec inactive | KCNK9 uninduced 35%
Cc1ccccc1CCN1CCCC(CN(C)CC(C)(C)C)C1 (stereo not drawn)	none
Brc1cccc(C=Nc2cccc3ncccc23)c1	none
CCC(CC)C(=O)Oc1c(Sc2ccccc2[N+](=O)[O-])c(C)nn1C(C)(C)C	KCNK9 block -12 | KCNK9 block conf 52% | Kir2-1 spec inactive | KCNK9 uninduced 33%
O=[N+]([O-])c1cc([N+](=O)[O-])c(Oc2cccc(Cl)c2Cl)cc1NN1CCCCC1	none
N#C/C(=C/c1ccc(-c2ccc(S(=O)(=O)N3CCOCC3)cc2)o1)C(=O)NC1CC1	none (no result: Kir21 block, KCNK9 block, KCNQ1 pot, hERG rescue, KCNQ1 block)
CC(C)Oc1ccc(Nc2ncnc3ccccc23)cc1	none
COc1cccc(/C=C2\SC(=S)N(CC3CCCO3)C2=O)c1 (stereo not drawn)	none | KCNK9 block conf inactive | Kir2-1 spec inactive | KCNK9 uninduced inactive
COc1ccc(Oc2ccc(C(F)(F)F)cc2NC(=O)c2ccc(F)cc2)cc1	KCNQ1 block 6 | KCNK9 block conf inactive | Kir2-1 spec inactive | KCNK9 uninduced inactive
CC(C)c1cc(CN2CCN(CCC#N)CC2)cc(C(C)C)c1O	none | KCNK9 block conf inactive | Kir2-1 spec inactive | KCNK9 uninduced inactive
O=C(O)c1ccc(S(=O)(=O)N2CCCc3ccccc32)cc1	none
COc1ccc(C(=O)CSc2ccc(-c3ccc(C)cc3)nn2)cc1	none | KCNK9 block conf inactive | Kir2-1 spec inactive | KCNK9 uninduced inactive
O=S(=O)(Nc1nc(-c2sccc2Cl)cs1)c1cc(Cl)ccc1Cl	KCNQ1 pot 47, hERG rescue 47 | KCNK9 block conf inactive | Kir2-1 spec inactive | KCNK9 uninduced inactive
Cc1ccc(C)c(S(=O)(=O)NCC(c2ccco2)N2CCc3ccccc3C2)c1 (stereo not drawn)	KCNK9 block -11 | KCNK9 block conf 48% | Kir2-1 spec inactive | KCNK9 uninduced 41%
CC(=O)O[C@@H](C[C@@H](C)C1=C2C[C@H](O)C3[C@@]4(C)CCC(=O)C(C)(C)C4CC[C@]3(C)[C@@]2(C)CC1)[C@H]1OC1(C)C (stereo partly drawn)	none (no result: Kir21 block, KCNK9 block, KCNQ1 pot, hERG rescue, KCNQ1 block)
COc1cc(-c2nc(-c3ccc4c(c3)-c3ccccc3S4(=O)=O)c(-c3ccccc3)[nH]2)cc(OC)c1O	KCNK3 block -10, KCNK9 block -16, KCNQ1 block 6 | KCNK9 block conf 69% | Kir2-1 spec inactive | KCNK9 uninduced 28%
